Assay results pooled from the literature.
Lines come from different studies, so protocols differ.

| Structure (SMILES) | system | setting | concentration |
| --- | --- | --- | --- |
| O=S(=O)(c1ccc(-c2ccc3nccc(Nc4ccncn4)c3c2)cc1)N1CCOCC1 | female BALB/c mouse, plasma | intraperitoneal, 10 mg/kg, 4.8 min | 2340 ng/mL |
| C[C@]12C[C@@]34C=CC(=O)[C@@](C)(CCC(=O)Nc5c(O)ccc(C(=O)O)c5O)[C@@H]3[C@H](C[C@@H]1C4)O2 | male C57BL/6 mouse, plasma | intravenous, 3 mg/kg, 5 min, single dose | 20 µM |
| c1ccc(-c2nc(N3CCC(c4ccccn4)C3)c3ccccc3n2)nc1 (stereo not drawn) | female BALB/c mouse, plasma | oral, 50 mg/kg, 2 h | 2730 ng/mL |
| Cc1ccc(-c2cccc3cnc(Nc4ccc(C(=O)N5CCOCC5)cc4)nc23)cn1 | mouse, plasma | intraperitoneal, 10 mg/kg, 2 h | 0 µM |
| CC(C)CN(C[C@@H](O)[C@H](Cc1ccccc1)NC(=O)O[C@H]1CO[C@H]2OCC[C@H]21)S(=O)(=O)c1ccc(N)cc1 | BALB/c mouse, brain | intravenous, 2.5 mg/kg, 3 h | 1.19 ng/g |
| CC(C)(Nc1nc(-c2ccccn2)nc2ccccc12)c1ccccn1 | female BALB/c mouse, plasma | oral, 50 mg/kg, 1 h | 4740 ng/mL |
| O=C(O)C1CCN(c2ncc(-c3ccc4c(c3)OCCCO4)s2)CC1 | male Swiss mouse, plasma | oral, 30 mg/kg, 2 h, single dose | 5990 ng/mL |
| CC(C)Cc1nn(C)c(=O)c2c(SCCCO)n(Cc3cccc4ccccc34)cc12 | mouse, brain | intraperitoneal, 20 mg/kg, 7 days | 0 µM |
| O=S(=O)(c1cccc(C(F)(F)F)c1)N1CCc2ccc(OCc3c(Cl)cncc3Cl)cc21 | mouse, plasma | intraperitoneal, 10 mg/kg, 4 h | 0.62 µM |
| CC(C)Oc1cccc(-c2cnc(N3CCC(C(N)=O)CC3)s2)c1 | male Swiss mouse, plasma | oral, 30 mg/kg, 15 min, single dose | 416 ng/mL |
| O=c1nc(N2CCN(CC3CCCCC3)CC2)sc2c([N+](=O)[O-])cc(C(F)(F)F)cc12 | CD-1 mouse, lung | intravenous, 10 mg/kg, 15 min | 2830 ng/mL |
| Cc1ccc([N+](=O)[O-])cc1S(=O)(=O)n1c(C)nc2ccccc21 | mouse, liver | intraperitoneal, 30 mg/kg, 24 h | 3.1 µM |
